Data from ChEMBL document CHEMBL1629686, “Substrate selectivity and a novel role in inhibitor discrimination by residue 237 in the KPC-2 beta-lactamase” (Antimicrob Agents Chemother, 2010).

What was measured:
Type in all cases: functional
Klebsiella pneumoniae [1] = test: Antimicrobial activity against Klebsiella pneumoniae 1534 expressing beta-lactamase KPC-2 by agar dilution method in presence of beta-lactamase inhibitor Tazobactam
Method in brief: (§1)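 LB agar dilution MIC following CLSI criteria, inoculated with a Steers replicator. Tested as piperacillin-tazobactam at a fixed 8:1 ratio.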

Escherichia coli [2] = test: Antimicrobial activity against Escherichia coli DH10B harboring beta-lactamase KPC-2 T237Y mutant by agar dilution method; conditions: K-12 DH10B
Method in brief: (§2)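 LB agar dilution MICs followed CLSI criteria, with inocula applied by Steers replicator. […] Piperacillin-tazobactam was tested at an 8:1 ratio. Wild-type and mutant blaKPC-2 were carried on pBC SK(+), or wild type on pBR322-catI, in E. coli DH10B.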

Escherichia coli [3] = test: Antimicrobial activity against Escherichia coli DH10B harboring beta-lactamase KPC-2 T237I mutant by agar dilution method; conditions: K-12 DH10B; method in brief: as §2
Escherichia coli [4] = test: Antimicrobial activity against Escherichia coli DH10B harboring beta-lactamase KPC-2 T237N mutant by agar dilution method; conditions: K-12 DH10B; method in brief: as §2
Escherichia coli [5] = test: Antimicrobial activity against Escherichia coli DH10B harboring beta-lactamase KPC-2 T237P mutant by agar dilution method; conditions: K-12 DH10B; method in brief: as §2
Escherichia coli [6] = test: Antimicrobial activity against Escherichia coli DH10B harboring beta-lactamase KPC-2 T237D mutant by agar dilution method; conditions: K-12 DH10B; method in brief: as §2
Klebsiella pneumoniae [7] = test: Antimicrobial activity against Klebsiella pneumoniae 1534 expressing beta-lactamase KPC-2 by agar dilution method
Method in brief: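 MICs were determined by LB agar dilution following CLSI criteria, with a Steers replicator. […] Piperacillin-tazobactam was kept at an 8:1 ratio.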

Escherichia coli [8] = test: Antimicrobial activity against Escherichia coli DH10B harboring beta-lactamase KPC-2 T237Q mutant by agar dilution method; conditions: K-12 DH10B; method in brief: as §2
Escherichia coli [9] = test: Antimicrobial activity against Escherichia coli DH10B harboring plasmid […] by agar dilution method; conditions: K-12 DH10B; method in brief: as §2
Escherichia coli [10] = test: Antimicrobial activity against Escherichia coli DH10B harboring beta-lactamase KPC-2 T237A mutant by agar dilution method; conditions: K-12 DH10B; method in brief: as §2
Escherichia coli [11] = test: Antimicrobial activity against Escherichia coli DH10B harboring plasmid pBC SK(+) carrying wild type beta-lactamase KPC-2 by agar dilution method; conditions: K-12 DH10B; method in brief: as §2
Escherichia coli [12] = test: Antimicrobial activity against Escherichia coli DH10B harboring plasmid […] by agar dilution method in presence of beta-lactamase inhibitor Tazobactam; conditions: K-12 DH10B; method in brief: as §1
Escherichia coli [13] = test: Antimicrobial activity against Escherichia coli DH10B harboring beta-lactamase KPC-2 T237L mutant by agar dilution method in presence of beta-lactamase inhibitor Tazobactam; conditions: K-12 DH10B
Method in brief: (§3)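 LB agar dilution MICs by CLSI criteria, inoculated with a Steers replicator. […] Strains were E. coli DH10B with or without pBC SK(+) carrying wild-type blaKPC-2 or a position 237 variant.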

Escherichia coli [14] = test: Antimicrobial activity against Escherichia coli DH10B harboring beta-lactamase KPC-2 T237N mutant by agar dilution method in presence of beta-lactamase inhibitor Tazobactam; conditions: K-12 DH10B; method in brief: as §3
Escherichia coli [15] = test: Antimicrobial activity against Escherichia coli DH10B harboring beta-lactamase KPC-2 T237V mutant by agar dilution method; conditions: K-12 DH10B; method in brief: as §2
Escherichia coli [16] = test: Antimicrobial activity against Escherichia coli DH10B harboring beta-lactamase KPC-2 T237K mutant by agar dilution method in presence of beta-lactamase inhibitor Tazobactam; conditions: K-12 DH10B; method in brief: as §3
Escherichia coli [17] = test: Antimicrobial activity against Escherichia coli DH10B harboring beta-lactamase KPC-2 T237M mutant by agar dilution method in presence of beta-lactamase inhibitor Tazobactam; conditions: K-12 DH10B; method in brief: as §3
Escherichia coli [18] = test: Antimicrobial activity against Escherichia coli DH10B harboring beta-lactamase KPC-2 T237W mutant by agar dilution method; conditions: K-12 DH10B; method in brief: as §2
Escherichia coli [19] = test: Antimicrobial activity against Escherichia coli DH10B by agar dilution method; conditions: K-12 DH10B; method in brief: as §2
Escherichia coli [20] = test: Antimicrobial activity against Escherichia coli DH10B harboring beta-lactamase KPC-2 T237G mutant by agar dilution method; conditions: K-12 DH10B; method in brief: as §2
Escherichia coli [21] = test: Antimicrobial activity against Escherichia coli DH10B harboring beta-lactamase KPC-2 T237S mutant by agar dilution method; conditions: K-12 DH10B; method in brief: as §2
Escherichia coli [22] = test: Antimicrobial activity against Escherichia coli DH10B harboring beta-lactamase KPC-2 T237F mutant by agar dilution method; conditions: K-12 DH10B; method in brief: as §2
Escherichia coli [23] = test: Antimicrobial activity against Escherichia coli DH10B harboring beta-lactamase KPC-2 T237M mutant by agar dilution method; conditions: K-12 DH10B; method in brief: as §2
Escherichia coli [24] = test: Antimicrobial activity against Escherichia coli DH10B harboring beta-lactamase KPC-2 T237E mutant by agar dilution method; conditions: K-12 DH10B; method in brief: as §2
Escherichia coli [25] = test: Antimicrobial activity against Escherichia coli DH10B harboring plasmid pBR322-catI carrying beta-lactamase KPC-2 by agar dilution method; conditions: K-12 DH10B; method in brief: as §2
Escherichia coli [26] = test: Antimicrobial activity against Escherichia coli DH10B harboring beta-lactamase KPC-2 T237H mutant by agar dilution method; conditions: K-12 DH10B; method in brief: as §2
Escherichia coli [27] = test: Antimicrobial activity against Escherichia coli DH10B harboring beta-lactamase KPC-2 T237L mutant by agar dilution method; conditions: K-12 DH10B; method in brief: as §2
Escherichia coli [28] = test: Antimicrobial activity against Escherichia coli DH10B harboring beta-lactamase KPC-2 T237C mutant by agar dilution method; conditions: K-12 DH10B; method in brief: as §2
Escherichia coli [29] = test: Antimicrobial activity against Escherichia coli DH10B harboring beta-lactamase KPC-2 T237K mutant by agar dilution method; conditions: K-12 DH10B; method in brief: as §2
Escherichia coli [30] = test: Antimicrobial activity against Escherichia coli DH10B harboring beta-lactamase KPC-2 T237R mutant by agar dilution method; conditions: K-12 DH10B; method in brief: as §2
Escherichia coli [31] = test: Antimicrobial activity against Escherichia coli DH10B harboring beta-lactamase KPC-2 T237I mutant by agar dilution method in presence of beta-lactamase inhibitor Tazobactam; conditions: K-12 DH10B; method in brief: as §3
Escherichia coli [32] = test: Antimicrobial activity against Escherichia coli DH10B harboring beta-lactamase KPC-2 T237A mutant by agar dilution method in presence of beta-lactamase inhibitor Tazobactam; conditions: K-12 DH10B; method in brief: as §3
Escherichia coli [33] = test: Antimicrobial activity against Escherichia coli DH10B harboring beta-lactamase KPC-2 T237R mutant by agar dilution method in presence of beta-lactamase inhibitor clavulanic acid; conditions: K-12 DH10B
Method in brief: (§4)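 LB agar dilution MICs per CLSI criteria, inoculated with a Steers replicator. […] Strains: E. coli DH10B alone, DH10B carrying empty pBC SK(+), or DH10B carrying pBC SK(+)-blaKPC-2 position 237 variants made by site-saturation mutagenesis and confirmed by sequencing. Plasmid selection used 20 mg/liter chloramphenicol.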

Escherichia coli [34] = test: Antimicrobial activity against Escherichia coli DH10B harboring plasmid pBC SK(+) carrying wild type beta-lactamase KPC-2 by agar dilution method in presence of beta-lactamase inhibitor Sulbactam; conditions: K-12 DH10B
Method in brief: (§5)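 LB agar dilution MICs by CLSI criteria, applied with a Steers replicator. […] Hosts were E. coli DH10B carrying pBC SK(+) with wild-type blaKPC-2 or a position 237 variant.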

Escherichia coli [35] = test: Antimicrobial activity against Escherichia coli DH10B harboring beta-lactamase KPC-2 T237V mutant by agar dilution method in presence of beta-lactamase inhibitor Sulbactam; conditions: K-12 DH10B; method in brief: as §5
Escherichia coli [36] = test: Antimicrobial activity against Escherichia coli DH10B harboring beta-lactamase KPC-2 T237C mutant by agar dilution method in presence of beta-lactamase inhibitor Sulbactam; conditions: K-12 DH10B; method in brief: as §4
Escherichia coli [37] = test: Antimicrobial activity against Escherichia coli DH10B harboring beta-lactamase KPC-2 T237Y mutant by agar dilution method in presence of beta-lactamase inhibitor Sulbactam; conditions: K-12 DH10B; method in brief: as §5
Escherichia coli [38] = test: Antimicrobial activity against Escherichia coli DH10B harboring beta-lactamase KPC-2 T237H mutant by agar dilution method in presence of beta-lactamase inhibitor Sulbactam; conditions: K-12 DH10B; method in brief: as §5
Escherichia coli [39] = test: Antimicrobial activity against Escherichia coli DH10B harboring beta-lactamase KPC-2 T237W mutant by agar dilution method in presence of beta-lactamase inhibitor clavulanic acid; conditions: K-12 DH10B; method in brief: as §4

Measured: MIC

CCN1CCN(C(=O)N[C@@H](C(=O)N[C@@H]2C(=O)N3[C@@H]2SC(C)(C)[C@@H]3C(=O)O)c2ccccc2)C(=O)C1=O [PIPERACILLIN]
64 µg/mL: Klebsiella pneumoniae [1] | Escherichia coli [8] | Escherichia coli [10]
8 µg/mL: Escherichia coli [3] | Escherichia coli [4] | Escherichia coli [18] | Escherichia coli [24] | Escherichia coli [26]
1 µg/mL: Escherichia coli [5] | Escherichia coli [14] | Escherichia coli [29] | Escherichia coli [31]
32 µg/mL: Escherichia coli [23]
0.5 µg/mL: Escherichia coli [12] | Escherichia coli [16]
4 µg/mL: Escherichia coli [2] | Escherichia coli [6] | Escherichia coli [22] | Escherichia coli [28] | Escherichia coli [30] | Escherichia coli [32]
16 µg/mL: Escherichia coli [15] | Escherichia coli [20] | Escherichia coli [27]
1020 µg/mL: Klebsiella pneumoniae [7] | Escherichia coli [25]
2 µg/mL: Escherichia coli [9] | Escherichia coli [13] | Escherichia coli [17] | Escherichia coli [19]
128 µg/mL: Escherichia coli [11] | Escherichia coli [21]

CC1(C)S[C@@H]2[C@H](NC(=O)[C@H](N)c3ccccc3)C(=O)N2[C@H]1C(=O)O [AMPICILLIN]
8190 µg/mL: Klebsiella pneumoniae [7]
32 µg/mL: Escherichia coli [4] | Escherichia coli [35] | Escherichia coli [24]
64 µg/mL: Escherichia coli [3] | Escherichia coli [26] | Escherichia coli [27]
4100 µg/mL: Escherichia coli [25]
128 µg/mL: Escherichia coli [34] | Escherichia coli [15] | Escherichia coli [20] | Escherichia coli [23]
8 µg/mL: Escherichia coli [37]
512 µg/mL: Escherichia coli [21]
1 µg/mL: Escherichia coli [33] | Escherichia coli [5] | Escherichia coli [36] | Escherichia coli [9] | Escherichia coli [19] | Escherichia coli [39] | Escherichia coli [29]
256 µg/mL: Escherichia coli [8] | Escherichia coli [10] | Escherichia coli [11]
16 µg/mL: Escherichia coli [2] | Escherichia coli [6] | Escherichia coli [18] | Escherichia coli [22] | Escherichia coli [38]
4 µg/mL: Escherichia coli [28] | Escherichia coli [30]
